# A selection: hits, their analogues and other compounds. The true share with any hit is near 5.5%.
# Cl transport mod – KCC2 cotransporter modulators, thallium flux, primary screen, cell-based, HEK293 KCC2, FluoZin-2 fluorescence, MLSMR. Solute carrier family 12 member 5 (Homo sapiens), Q9H2X9. KCC2 cells, thallium flux FluoZin-2 fluorescence. B-score of Tl+ flux slope (higher = more flux/activation; lower = inhibition) at 10 µM. hit rate 2.2% among 190,000. AID 1456, 2008;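 active = thallium flux slope and its plate-corrected score both differing from the plate sample mean at a set confidence after two filtering rounds, in either direction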;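 also: slope of fluorescence scaled to starting intensity during 10 to 20 s after thallium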
# STAT1 activator – STAT1 signaling activators, primary screen, cell-based, HTS, luciferase reporter; NIH 3T3 STAT1-luciferase reporter, IFN-gamma, luminescence; 100% = IFN-gamma alone, no compound; activation (% of control), % at 5.5 µM; hit rate 2.6% among 200,000;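 active = activation above the screen-wide mean activation plus 3 SD, cut at about 130% in these data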;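 also: raw ratio to IFN-gamma control signal so 100% means no change and 0% no light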
# STAT1 blocker – STAT1 signaling inhibitors, primary screen, cell-based, HTS, luciferase reporter. NIH 3T3 STAT1-luciferase reporter, IFN-gamma, luminescence. inhibition, % at 5.5 µM. hit rate 0.35% among 200,000. AID 920, 2007;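 active = inhibition above a set limit, the mean inhibition across all tested compounds plus 3 SD, cut at about 34% in these data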;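 also: 0% = IFN-gamma with DMSO and 100% = IFN-gamma with 300 µM nifuroxazide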
# STAT3 activator – IL-6 driven STAT3 reporter potentiators, primary screen, U3A cells, luciferase, luminescence, MLSCN library | IL-6 STAT3-luciferase reporter; 100% = signal with IL-6 EC80 alone | activation (% of control), % at 5.6 µM | hit rate 0.91% among 190,000 | AID 871, 2007;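 active = activation above the screen-wide mean of compound activation plus 3 SD, cut at about 130% in these data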;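 also: 0% = background luminescence of wells with medium and substrate only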
#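 Test system: human U3A cells carrying STAT3-luciferase construct; control set: IL-6-only wells as 100% reference; timing: compound pre-incubation 1 h before IL-6, then 6 h stimulation at 37 °C; also added: IL-6 stimulus at 33 ng/mL final; evaluation: % activation versus median of IL-6-stimulated wells; detection: reporter luminescence signal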
# STAT3 inh-1 – IL-6 driven STAT3 reporter inhibitors, primary screen, U3A cells, luciferase, luminescence, MLSCN library; IL-6 STAT3-luciferase reporter; host cell line lacks STAT1; inhibition, % at 5.5 µM; hit rate 0.89% among 190,000; AID 862, 2007;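 active = inhibition above the mean inhibition across all screened compounds plus 3 SD, cut at about 44% in these data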;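 also: 0% = DMSO only wells and 100% = 100 µM nifuroxazide control wells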
# HSV replic up – enhancers of HSV replication in host cells, fold increase, host cell viability; HSV replication augmentation in cells; maximum fold increase; hit rate 0.005% among 220,000; in the data active = maximum fold increase above about 1.5; tested in PC3 cells
# STAT3 inh-2 – STAT3 reporter inhibitors, retest of hits, confirmation, U3A cells, luciferase, luminescence | AID 1265, 2008 | shares compounds with STAT3 inh-1 | IL-6 STAT3 luciferase reporter; cell line lacks STAT1 | inhibition, % at 5.7 µM | hit rate 45% among 1,200;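 active = inhibition above the hit cutoff computed for the primary STAT3 screen, cut at about 44% in these data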;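 also: 0% = IL-6 plus DMSO and 100% = IL-6 plus nifuroxazide control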
# NFkB inh 2 – NF-kB reporter inhibitors in human cells, confirmation, counter-screen for STAT3 inhibitor project, cell-based, HEK293T, luciferase, TNF-alpha stimulus | inhibition, % at 5.7 µM | AID 1308, 2008 | hit rate 36% among 1,200 | TNF-alpha induced | shares compounds with STAT3 inh-1;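 active = inhibition above the mean of solvent-only control wells plus 3 SD, cutoff set per campaign, cut at about 13% in these data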;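 also: 0% = TNF-alpha with DMSO and 100% = TNF-alpha with MG high control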
# STAT1 inh STAT3c – STAT1 reporter inhibitors, IFN-gamma induced, confirmation, counter-screen for STAT3 inhibitor project, cell-based, NIH 3T3, luciferase luminescence. NIH 3T3 STAT1-luciferase reporter. inhibition, % at 5.7 µM. shares compounds with STAT3 inh-1. hit rate 27% among 1,200;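 active = inhibition above the mean plus 3 SD of solvent-only control wells, limit set per screening run, cut at about 16% in these data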;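 also: 0% = DMSO with IFN-gamma and 100% = nifuroxazide control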
# Numbers without * were called inactive; i = inactive; · = not tested or not shown.
SMILES,Cl transport mod,STAT1 activator,STAT1 blocker,STAT3 activator,STAT3 inh-1,HSV replic up,STAT3 inh-2,NFkB inh 2,STAT1 inh STAT3c
CCOC(=O)Cc1csc(NC(=O)Nc2ccc(F)cc2)n1,0.79,·,·,·,·,i,·,·,·
CCN(CC)S(=O)(=O)c1ccc(NC(=O)c2ccc(CN3CCOCC3)cc2)cc1,0.38,88,11,47,66*,i,80*,26*,7
CCOc1ccc2nc(SCc3ccc(OC)cc3)sc2c1,-0.028,107,-5,103,-6,i,·,·,·
O=C(CSC(=S)N1CCCCC1)c1ccccc1,-0.083,73,28,47,65*,i,22,3,-71
CC1CCN(c2nc3ccc(C(=O)N4CCN(Cc5ccc6c(c5)OCO6)CC4)cc3s2)CC1,0.34,120,-22,65,49*,·,26,-9,-49
CCC(C)(C)NC(=O)C(c1ccc(OC)cc1)N(Cc1cccs1)C(=O)CCC(=O)Nc1cc(C)on1 (stereo unspecified),-0.11,98,-6,88,18,i,·,·,·
O=C(NCCN1C(=O)C2C3C=CC(C3)C2C1=O)Nc1cccnc1 (stereo unspecified),2.2,99,1,101,8,i,·,·,·
COc1ccc(C2c3c(ncn(CCN4CCOCC4)c3=N)Oc3ccc4ccccc4c32)cc1 (stereo unspecified),0.16,94,6,105,-6,i,·,·,·
O=C(Nc1cccc(Cl)c1)Nc1ccnc(-c2cccnc2)n1,-0.76,102,-2,57,55*,i,65*,-4,11
Clc1ccc2nc(CSc3nncn3-c3ccccc3)cn2c1,-1.7,93,7,98,6,i,·,·,·
CC(C)[C@H](NC(N)=O)C(=O)Nc1ccc(OCc2ccccc2)cc1,-0.17,111,-12,102,2,i,·,·,·
O=C(Nc1ccc(Br)cc1)c1ccc(F)c(S(=O)(=O)NCc2cccs2)c1,-0.17,84,17,52,57*,i,69*,17*,16*
CN(c1ccc(C(=O)Nc2ccc(S(=O)(=O)N3CCCC3)cc2)cc1)S(C)(=O)=O,-1.5,101,-3,54,58*,i,43,6,-1
CCc1ccc(C(=O)NNc2ccc(C)c(Cl)c2)cc1,-0.73,·,·,·,·,i,·,·,·
O=C(COc1ccc(/C=N/NC(=O)c2ccccc2O)cc1)Nc1ccccc1,-0.48,90,9,102,5,i,·,·,·
CCOC(=O)c1ccc(NC(=O)c2nn(CC)cc2Br)cc1,-1.2,109,-10,98,4,i,·,·,·
CC(C)Nc1ncnc2c1cnn2-c1ccc(Cl)cc1,-0.25,93,5,55,55*,i,16,-31,-186
Cc1ccccc1N1C(=O)N(c2cccc(C(F)(F)F)c2)C2CS(=O)(=O)CC21 (stereo unspecified),0.089,96,4,102,6,i,·,·,·
CC(C)(C)NC(=O)c1ccc(NC(=O)CSc2ccccc2)cc1,0.35,107,-11,103,1,i,·,·,·
Cc1nc2ccc(NC(=O)c3cccs3)cc2c(=O)n1Cc1ccc(Cl)cc1,·,97,2,60,51*,i,43,6,-6
O=C(COc1ccc(Cl)cc1)Nc1ncc([N+](=O)[O-])s1,-2.9,70,31,63,48*,i,8,-9,-42

# Source: PubChem
